Data set [1] concerns the target Sodium-dependent dopamine transporter (Homo sapiens, UniProt Q01959). Put plainly: Inhibition of [3H]dopamine uptake at human DAT expressed in HEK293 cells after 10 mins by scintillation counting.
For data set [2], the target named is Sodium-dependent serotonin transporter (Homo sapiens, UniProt P31645). Put plainly: Inhibition of [3H]serotonin uptake at human SERT expressed in HEK293 cells after 10 min by scintillation counting.
Another data set concerns Mus musculus. In words: Toxicity in mouse assessed as increase in locomotor activity at 50 mg/kg, po up to 5 mins relative to vehicle treated control. The settings on record: in vivo. Type of data set: organism-based. Further details: dose 50 mg/kg, route oral. The essentials: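 Mice were dosed orally at 50 mg/kg and 30 min later placed singly in new 35×35×35 cm plastic cages under dim light with sound attenuation. Activity was logged by a monitoring apparatus at intervals up to 30 min, and the 5 min point was analysed. Mean ± SEM; one-way ANOVA, Scheffe post hoc, versus control.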

Data set [3] concerns the target T1, Muscarinic acetylcholine receptor M2 (Homo sapiens) (UniProt P08172).
T1 sequence (whole entry): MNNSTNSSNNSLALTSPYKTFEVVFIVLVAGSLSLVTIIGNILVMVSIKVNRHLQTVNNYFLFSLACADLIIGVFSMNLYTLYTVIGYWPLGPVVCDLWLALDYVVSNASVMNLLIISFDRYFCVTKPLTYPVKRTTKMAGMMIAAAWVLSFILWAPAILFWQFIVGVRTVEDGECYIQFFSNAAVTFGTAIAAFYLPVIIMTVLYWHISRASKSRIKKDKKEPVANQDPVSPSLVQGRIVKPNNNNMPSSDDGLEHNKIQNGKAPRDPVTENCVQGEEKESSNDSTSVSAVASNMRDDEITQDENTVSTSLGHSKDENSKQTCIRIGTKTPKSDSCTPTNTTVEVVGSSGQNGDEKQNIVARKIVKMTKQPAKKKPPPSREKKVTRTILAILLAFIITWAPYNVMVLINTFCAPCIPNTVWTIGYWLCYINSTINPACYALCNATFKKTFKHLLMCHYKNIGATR
Put plainly: Displacement of [3H]AF-DX384 from M2 receptor at 10 uM. Summed up:
(§1)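 Radioligand binding panel run by a contract lab (CEREP). Percent inhibition of specific radioligand binding was measured at a single primary test concentration of 10.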
In general terms: Loss of bound radioactivity is the signal in a displacement assay; it reports binding, not function.

Data set [4] addresses Beta-1 adrenergic receptor (Homo sapiens) (UniProt P08588). In words: Displacement of [3H](-)CGP12177 beta1 adrenergic receptor at 10 uM. The essentials: as §1
Data set [5] deals with Histamine H1 receptor (Cavia porcellus) (UniProt P31389). In words: Displacement of [3H]Pyrilamin from guinea pig histamine H1 receptor at 10 uM after 10 mins by liquid scintillation counting. Summed up: as §1
Histamine H1 receptor (Cavia porcellus), sequence (P31389 whole entry): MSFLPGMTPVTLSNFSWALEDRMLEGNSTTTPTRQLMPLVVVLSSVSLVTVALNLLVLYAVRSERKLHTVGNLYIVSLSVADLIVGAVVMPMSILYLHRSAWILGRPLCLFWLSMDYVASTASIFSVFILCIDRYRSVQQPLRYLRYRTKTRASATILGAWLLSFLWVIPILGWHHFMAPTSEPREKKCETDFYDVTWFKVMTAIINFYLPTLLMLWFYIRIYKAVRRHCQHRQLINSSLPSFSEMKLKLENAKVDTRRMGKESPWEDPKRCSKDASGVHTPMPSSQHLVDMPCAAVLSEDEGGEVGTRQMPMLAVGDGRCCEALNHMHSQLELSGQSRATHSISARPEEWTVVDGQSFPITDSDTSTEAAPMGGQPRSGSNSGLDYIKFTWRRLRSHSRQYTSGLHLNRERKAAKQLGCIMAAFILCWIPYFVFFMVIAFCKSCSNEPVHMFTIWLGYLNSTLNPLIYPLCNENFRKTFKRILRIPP
Data set [6] has as its target Sodium-dependent noradrenaline transporter (Homo sapiens, UniProt P23975). In words: Inhibition of [3H]noradrenaline uptake at human NET expressed in HEK293 cells after 10 mins by scintillation counting.
Data set [7] deals with 5-hydroxytryptamine receptor 6 (Homo sapiens) (UniProt P50406). Put plainly: Displacement of [3H]LSD from human recombinant 5HT6 receptor expressed in HEK293 cells at 10 uM after 60 mins by liquid scintillation counting. Type of data set: cell-based. The essentials: as §1
5-hydroxytryptamine receptor 6 (Homo sapiens), sequence (P50406 whole entry): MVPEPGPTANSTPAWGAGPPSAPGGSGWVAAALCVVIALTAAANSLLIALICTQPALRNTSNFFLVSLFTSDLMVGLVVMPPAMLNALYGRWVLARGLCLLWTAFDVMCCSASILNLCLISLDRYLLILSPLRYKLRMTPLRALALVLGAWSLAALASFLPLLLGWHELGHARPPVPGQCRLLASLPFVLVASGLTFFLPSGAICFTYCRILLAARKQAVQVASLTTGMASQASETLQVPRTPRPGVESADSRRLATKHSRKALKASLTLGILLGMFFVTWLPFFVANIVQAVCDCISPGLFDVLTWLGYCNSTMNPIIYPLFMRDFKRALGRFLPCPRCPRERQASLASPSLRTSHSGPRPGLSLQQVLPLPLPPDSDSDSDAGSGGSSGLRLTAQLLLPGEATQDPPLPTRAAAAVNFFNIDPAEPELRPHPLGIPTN
Data set [8] addresses 5-hydroxytryptamine receptor 2B (Homo sapiens) (UniProt P41595). In words: Displacement of [3H]Mesulergine from human recombinant 5HT2B receptor expressed in CHO cells at 10 uM after 30 mins by liquid scintillation counting. In kind it is cell-based. Summed up: as §1
The target in another data set is D(1A) dopamine receptor (Homo sapiens, UniProt P21728). In words: Displacement of [3H]SCH23390 from dopamine D1 receptor. The essentials: (§2)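 A primary screen at a single concentration was run first; compounds giving >80% inhibition of radioligand binding went on to full concentration–response curves to obtain IC50 (CEREP contract assay).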
D(1A) dopamine receptor, sequence (P21728 whole entry): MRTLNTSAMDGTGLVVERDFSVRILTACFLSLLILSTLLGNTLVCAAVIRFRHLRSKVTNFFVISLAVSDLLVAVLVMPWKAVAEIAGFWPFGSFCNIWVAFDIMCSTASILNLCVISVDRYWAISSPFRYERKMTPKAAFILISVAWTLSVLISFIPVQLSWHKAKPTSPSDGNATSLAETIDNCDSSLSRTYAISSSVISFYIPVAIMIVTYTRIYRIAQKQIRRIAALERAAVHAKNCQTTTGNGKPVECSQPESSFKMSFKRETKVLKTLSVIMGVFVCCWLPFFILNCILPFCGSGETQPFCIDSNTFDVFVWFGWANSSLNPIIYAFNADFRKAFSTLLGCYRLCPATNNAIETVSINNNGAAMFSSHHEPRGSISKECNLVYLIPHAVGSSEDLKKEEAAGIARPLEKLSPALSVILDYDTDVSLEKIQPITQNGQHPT
The nature of data set [9]: Tmax in Sprague-Dawley rat at 10 mg/kg, po. The settings on record: in vivo. In kind it is ADME, organism-based. Further details: dose 10 mg/kg, route oral. Summed up: (§3)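 Male SD rats, three per group, fasted overnight until 6 h post-dose, received a single oral dose of 10 mg/kg. Heparinized blood was drawn at 5, 15 and 30 min and at 1, 2, 4, 6, 8, 12 and 24 h. Plasma was frozen and analysed by LC/MS/MS for Cmax, Tmax, terminal t1/2 and AUC0-inf.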

In data set [10] the target is Adrenergic receptor alpha-1 (Rattus norvegicus, UniProt P15823+P23944+P43140). In words: Displacement of [3H]Prazosin from rat alpha1 adrenergic receptor after 60 mins by liquid scintillation counting. The essentials: as §2
The nature of data set [11]: Elimination half life in Sprague-Dawley rat at 10 mg/kg, po. Type of data set: ADME, organism-based. Further details: dose 10 mg/kg, route oral. The settings on record: in vivo, read-out: beta t1/2 (converted). The essentials:
as §3

The nature of data set [12]: Elimination half life in Sprague-Dawley rat at 1 mg/kg, iv. In kind it is ADME, organism-based. On the set-up: dose 1 mg/kg, route intravenous. Particulars: in vivo, read-out: beta t1/2 (converted). Summed up:
(§4)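 Male SD rats, three per group, fasted overnight until 6 h after dosing, were given a single 1 mg/kg iv dose into the femoral vein. Blood was sampled at 5, 15 and 30 min and at 1, 2, 4 and 6 h. Plasma was stored frozen and assayed by LC/MS/MS.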

Data set [13] can be described thus: Cmax in Sprague-Dawley rat at 1 mg/kg, iv. On the set-up: dose 1 mg/kg, route intravenous. Type of data set: ADME, organism-based. Particulars: in vivo. The essentials: as §4
A short description of data set [14]: AUC (0 to infinity) in Sprague-Dawley rat at 1 mg/kg, iv. Type of data set: ADME, organism-based. Particulars: plasma. Further details: time infinity, dose 1 mg/kg, route intravenous. Summed up:
as §4

Data set [15] is described as follows: Oral bioavailability in Sprague-Dawley rat at 10 mg/kg. In kind it is ADME, organism-based. The settings on record: in vivo. Summed up: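 Bioavailability in male SD rats (n=3 per group, fasted overnight to 6 h post-dose) came from a 10 mg/kg oral dose and a 1 mg/kg iv dose via the femoral vein. Plasma drug levels over time were measured by LC/MS/MS.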
Data set [16] can be described thus: AUC (0 to infinity) in Sprague-Dawley rat at 10 mg/kg, po. On the set-up: time infinity, dose 10 mg/kg, route oral. The settings on record: plasma. Type of data set: ADME, organism-based. The essentials: as §3
Data set [17] can be described thus: Cmax in Sprague-Dawley rat at 10 mg/kg, po. In kind it is ADME, organism-based. Further details: dose 10 mg/kg, route oral. Particulars: in vivo. Summed up:
as §3

Sodium-dependent noradrenaline transporter, sequence (P23975 whole entry): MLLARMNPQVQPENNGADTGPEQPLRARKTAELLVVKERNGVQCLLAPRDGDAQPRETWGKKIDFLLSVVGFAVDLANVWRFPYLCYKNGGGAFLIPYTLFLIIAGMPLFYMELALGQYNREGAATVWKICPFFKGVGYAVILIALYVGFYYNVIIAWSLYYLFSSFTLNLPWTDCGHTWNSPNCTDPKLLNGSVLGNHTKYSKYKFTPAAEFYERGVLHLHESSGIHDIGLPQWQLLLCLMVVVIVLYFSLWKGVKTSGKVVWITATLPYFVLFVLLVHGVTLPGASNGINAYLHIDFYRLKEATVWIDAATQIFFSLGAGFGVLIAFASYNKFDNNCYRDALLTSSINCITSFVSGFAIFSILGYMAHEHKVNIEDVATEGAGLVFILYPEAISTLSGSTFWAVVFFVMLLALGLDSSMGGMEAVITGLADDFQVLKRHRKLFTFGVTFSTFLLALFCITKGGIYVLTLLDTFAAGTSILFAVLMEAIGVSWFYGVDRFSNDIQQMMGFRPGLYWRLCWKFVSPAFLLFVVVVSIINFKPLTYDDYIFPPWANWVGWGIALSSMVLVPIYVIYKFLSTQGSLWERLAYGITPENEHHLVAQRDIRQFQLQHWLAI
Beta-1 adrenergic receptor (Homo sapiens), sequence (P08588 whole entry, looked up): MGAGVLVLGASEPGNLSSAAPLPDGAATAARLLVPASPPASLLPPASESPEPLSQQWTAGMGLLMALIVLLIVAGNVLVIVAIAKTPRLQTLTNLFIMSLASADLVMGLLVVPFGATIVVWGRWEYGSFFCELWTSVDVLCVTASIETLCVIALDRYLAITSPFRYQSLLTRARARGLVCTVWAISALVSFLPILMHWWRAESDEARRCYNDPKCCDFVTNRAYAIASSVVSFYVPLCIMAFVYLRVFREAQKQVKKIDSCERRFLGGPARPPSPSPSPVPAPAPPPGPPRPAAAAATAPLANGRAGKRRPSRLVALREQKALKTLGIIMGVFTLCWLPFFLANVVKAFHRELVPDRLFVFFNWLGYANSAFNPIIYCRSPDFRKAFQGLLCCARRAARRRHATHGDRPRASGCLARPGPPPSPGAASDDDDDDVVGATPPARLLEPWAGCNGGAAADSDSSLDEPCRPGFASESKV
5-hydroxytryptamine receptor 2B (Homo sapiens), sequence (P41595 whole entry): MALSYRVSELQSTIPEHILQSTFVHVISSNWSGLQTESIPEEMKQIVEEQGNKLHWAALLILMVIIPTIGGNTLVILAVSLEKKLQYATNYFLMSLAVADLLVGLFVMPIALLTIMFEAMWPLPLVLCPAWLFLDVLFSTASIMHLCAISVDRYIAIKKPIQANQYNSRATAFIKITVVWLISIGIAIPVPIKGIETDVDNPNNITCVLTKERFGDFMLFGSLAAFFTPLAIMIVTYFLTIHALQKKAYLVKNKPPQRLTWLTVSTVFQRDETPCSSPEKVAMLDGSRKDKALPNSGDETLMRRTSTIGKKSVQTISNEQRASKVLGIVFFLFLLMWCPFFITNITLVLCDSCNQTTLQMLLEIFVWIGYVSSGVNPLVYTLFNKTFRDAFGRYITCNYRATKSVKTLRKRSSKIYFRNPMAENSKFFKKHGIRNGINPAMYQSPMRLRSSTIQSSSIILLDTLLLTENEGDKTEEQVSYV
Sodium-dependent dopamine transporter, sequence (Q01959 whole entry): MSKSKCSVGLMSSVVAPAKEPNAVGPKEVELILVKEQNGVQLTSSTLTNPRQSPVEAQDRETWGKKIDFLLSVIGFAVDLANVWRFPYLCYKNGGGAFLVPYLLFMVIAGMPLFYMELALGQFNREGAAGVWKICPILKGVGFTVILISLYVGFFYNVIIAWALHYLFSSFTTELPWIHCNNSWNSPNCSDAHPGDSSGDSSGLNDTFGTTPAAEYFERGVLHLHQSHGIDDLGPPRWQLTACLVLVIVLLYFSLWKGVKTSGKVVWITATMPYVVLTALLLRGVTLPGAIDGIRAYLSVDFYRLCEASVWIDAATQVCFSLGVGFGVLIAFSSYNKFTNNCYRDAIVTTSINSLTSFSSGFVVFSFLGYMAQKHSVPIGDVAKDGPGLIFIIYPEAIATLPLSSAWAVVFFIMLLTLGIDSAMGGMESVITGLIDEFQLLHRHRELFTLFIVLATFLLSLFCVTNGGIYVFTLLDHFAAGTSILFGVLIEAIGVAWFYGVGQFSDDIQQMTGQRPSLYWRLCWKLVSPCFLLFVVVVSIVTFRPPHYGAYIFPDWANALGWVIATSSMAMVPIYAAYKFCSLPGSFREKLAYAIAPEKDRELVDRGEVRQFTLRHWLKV
Sodium-dependent serotonin transporter, sequence (P31645 whole entry): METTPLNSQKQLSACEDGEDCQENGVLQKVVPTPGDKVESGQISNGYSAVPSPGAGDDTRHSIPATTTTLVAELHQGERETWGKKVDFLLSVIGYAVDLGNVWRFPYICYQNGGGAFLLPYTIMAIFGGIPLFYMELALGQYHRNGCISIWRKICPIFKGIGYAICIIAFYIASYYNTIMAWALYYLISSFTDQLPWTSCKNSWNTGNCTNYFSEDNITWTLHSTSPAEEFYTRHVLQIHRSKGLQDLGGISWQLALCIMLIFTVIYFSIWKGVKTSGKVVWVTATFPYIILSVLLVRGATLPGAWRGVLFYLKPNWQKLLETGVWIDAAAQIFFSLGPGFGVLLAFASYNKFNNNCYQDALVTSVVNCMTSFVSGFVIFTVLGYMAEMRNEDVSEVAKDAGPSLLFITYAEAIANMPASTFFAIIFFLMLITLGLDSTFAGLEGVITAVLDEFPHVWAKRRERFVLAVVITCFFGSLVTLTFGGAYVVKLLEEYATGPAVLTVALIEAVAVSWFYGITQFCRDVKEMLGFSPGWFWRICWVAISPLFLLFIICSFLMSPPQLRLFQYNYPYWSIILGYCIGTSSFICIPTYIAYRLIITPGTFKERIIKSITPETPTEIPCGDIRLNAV

Usually IC50 stands for the point on the concentration scale where inhibition reaches its midpoint. The low end stands for greater potency in that assay, the high end for weaker potency in that assay. As usually defined, the inhibition is the relative decrease from the control value, in per cent. As to `COc1ccc2cc(C(O)CCN3CC=C(Cc4ccccc4)CC3)ccc2c1Cl` (racemic), the results for the half-inhibitory concentration (IC50) in data set [1], in [2] and in data set [6] were 346 nM, 265 nM and 420 nM, respectively. In addition, the Activity result in the data set with Mus musculus is “Non-toxic”. The inhibition was 12.9% in data set [3], 46.7% in [4], 10.6% in [5] and -0.9% in data set [7].
On to `OC(CCN1CC=C(Cc2ccccc2)CC1)c1cc2ccccc2s1` (racemic), for which the inhibition amounted to 6.1% in [8]; 6.5% in [3]; 41.2% in data set [4]; 0.1% in data set [5]; 53.7% in [7]. Besides, the IC50 in [1] was found to be 491 nM; in [2], 255 nM; on D(1A) dopamine receptor, 9650 nM; in [6], 327 nM. Also, the Activity result in the data set with Mus musculus is “Non-toxic”.
As usually defined, the Tmax is the time at which the peak concentration occurs. One may read the Cmax as the highest concentration seen after dosing. The term AUC(0-inf) denotes total exposure, with the tail of the curve extrapolated. A low value points to low exposure. As usually defined, the bioavailability is dose-corrected exposure relative to a reference, in per cent. High values mean good availability, low ones poor availability. Regarding `OC(CCN1CCC(O)(Cc2ccccc2)CC1)c1ccc(Cl)c(Cl)c1` (racemic), the inhibition came to 4.9% in data set [8]; 16.5% in data set [3]; 15.3% in data set [4]; 12.5% in data set [5]; 14.8% in data set [7]. In addition, the IC50 in [1] came out at 564 nM; in data set [2], 337 nM; in [10], 8000 nM; in [6], 265 nM. In data set [9], the Tmax was 0.7 h. The Activity entry with Mus musculus is “Non-toxic”. Also, the half-life was 2.9 h in data set [11] and 2.3 h in data set [12]. Further, the Cmax in data set [13] was found to be 750 ng/mL; in data set [17], 897 ng/mL. Also, the AUC(0-inf) in data set [14] amounted to 1230 ng·h/mL; in data set [16], 5440 ng·h/mL. Further, the bioavailability in data set [15] worked out at 44.1%.
Consider `OC(CCN1CC=C(Cc2ccccc2)CC1)c1ccc(Cl)c(Cl)c1` (racemic), for which the inhibition stood at 33.5% in [8]; 7.9% in data set [3]; 58.9% in data set [4]; 31.2% in data set [5]; 1.9% in [7]. Moreover, the concentration for half-maximal inhibition (IC50) in data set [1] was 689 nM; in data set [2], 425 nM; in [6], 178 nM. Besides, the Activity result in the data set on Mus musculus is given as “Non-toxic”.
For `OC(CCN1CC=C(Cc2ccccc2)CC1)c1csc2ccccc12` (racemic), the inhibition in data set [8] was determined as 14.5%; in data set [3] it was 3.7%; in data set [4] it was 33.4%; in [5], 45.3%; in data set [7] it was 16.8%. For the same compound, the figures for the IC50 in [1], in data set [2] and in [6] were 566 nM, 171 nM and 385 nM, respectively. The Tmax in data set [9] was 0.5 h. The Activity entry with Mus musculus was “Non-toxic”. The half-life in [11] was 3.5 h; in [12] it was 2.5 h. Also, the Cmax in [13] came out at 653 ng/mL; in data set [17] it was 923 ng/mL. Also, the AUC(0-inf) in [14] stood at 1020 ng·h/mL; in [16] it was 5720 ng·h/mL. The compound also showed a bioavailability in data set [15] of 55.8%.

For the origin of these results see ChEMBL document CHEMBL2046296, “Synthesis and antidepressant activity of arylalkanol-piperidine derivatives as triple reuptake inhibitors” (Eur J Med Chem, 2012).
